Assay results as given in ChEMBL document CHEMBL3272186, “Synthesis of new cyclic nucleotides and their differential stimulatory effects on thyroid function in mice” (J Med Chem, 1976).

How the values were obtained:
Mus musculus [1] = test: Induction of radioiodine secretion from 14 days iodine-poor diet fed mouse thyroid assessed as blood [125I] level at 60 mg/kg, iv after 2 hrs pretreated with 10 ug L-thyroxine and [125-I] relative to control by McKenzie Bioassay; format: functional, Thyroid gland
Mus musculus [2] = test: Induction of radioiodine secretion from 14 days iodine-poor diet fed mouse thyroid assessed as blood [125I] level at 30 mg/kg, iv after 2 hrs pretreated with 10 ug L-thyroxine and [125-I] relative to control by McKenzie Bioassay; format: functional, Thyroid gland
Procedure, shortened: (§1)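 Weanling female mice (14–16 g) fed an iodine-poor diet for 14 days, then given 10 μg L-thyroxine sc and 6–8 μCi 125I ip, with L-thyroxine (1 mg/l) in drinking water for 3 days. On day 4, cyclic nucleotides were given into the tail vein as sodium salts in aqueous solution, pH 7.4. Orbital-sinus blood was sampled at 0 and 2 h and γ-counted. Result is cpm(2 h)/cpm(0 h) × 100; mean of about six animals per dose.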

[3] = Toxicity in iv dosed mouse; format: organism-based; conditions: in vivo
Procedure, shortened: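 Female mice (14–16 g, post-weaning) kept 14 days on an iodine-poor diet. They were then given 10 μg L-thyroxine sc and 6–8 μCi 125I ip, followed by L-thyroxine 1 mg/l in drinking water for 3 days. On day 4, cyclic nucleotides were injected into the tail vein as sodium salts in aqueous solution, pH 7.4, at 6–60 mg/kg. Deaths were recorded per dose group of about six animals.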

Mus musculus [4] = test: Induction of radioiodine secretion from 14 days iodine-poor diet fed mouse thyroid assessed as blood [125I] level at 15 mg/kg, iv after 2 hrs pretreated with 10 ug L-thyroxine and [125-I] relative to control by McKenzie Bioassay; format: functional, Thyroid gland; procedure, shortened: as §1
Mus musculus [5] = test: Induction of radioiodine secretion from 14 days iodine-poor diet fed mouse thyroid assessed as blood [125I] level at 45 mg/kg, iv after 2 hrs pretreated with 10 ug L-thyroxine and [125-I] relative to control by McKenzie Bioassay; format: functional, Thyroid gland; procedure, shortened: as §1
Mus musculus [6] = test: Induction of radioiodine secretion from 14 days iodine-poor diet fed mouse thyroid assessed as blood [125I] level at 6 mg/kg, iv after 2 hrs pretreated with 10 ug L-thyroxine and [125-I] relative to control by McKenzie Bioassay; format: functional, Thyroid gland; procedure, shortened: as §1
Mus musculus [7] = test: Induction of serum thyroxine level in Swiss mouse measured per 100 ml at 1 mg, iv after 1 hr by radioimmunoassay (reference value: 4.20 +/- 0.25 to 6.06 +/- 0.36 ug); format: functional
Mus musculus [8] = test: Induction of serum thyroxine level in Swiss mouse measured per 100 ml at 1 mg, iv after 2 hrs by radioimmunoassay (reference value: 4.20 +/- 0.25 to 6.06 +/- 0.36 ug); format: functional
[9] = Stability of the compound assessed as hydrolysis in presence of phosphodiesterase; format: ADME

Row | SMILES | Activity (Mus musculus [1]) [%] | Activity (Mus musculus [2]) [%] | LD50 [3] [mg/kg] | Activity (Mus musculus [4]) [%] | Activity (Mus musculus [5]) [%] | Activity (Mus musculus [6]) [%] | serum T4 (Mus musculus [7]) [µg/dL] | serum T4 (Mus musculus [8]) [µg/dL] | Stability [9]
1 | CCCC(=O)Nc1ncnc2c1nc(N)n2[C@@H]1O[C@@H]2COP(=O)([O-])O[C@H]2[C@H]1OC(=O)CCC.[Na+] | 164 | 146 | > 200 |  |  |  |  |  | 
2 | CCCC(=O)Nc1ncnc2c1nc(SC)n2[C@@H]1O[C@@H]2COP(=O)([O-])O[C@H]2[C@H]1O.[Na+] | 533 | 204 | > 200 | 121 |  |  |  |  | 
3 | CCCC(=O)O[C@@H]1[C@@H]2OP(=O)([O-])OC[C@H]2O[C@H]1n1c(SC)nc2c(N)ncnc21.[Na+] |  | 156 | > 200 |  | 110 |  |  |  | 
4 | Nc1ncnc2c1nc(SCc1ccccc1)n2[C@@H]1O[C@@H]2COP(=O)([O-])O[C@H]2[C@H]1O.[Na+] |  | 195 |  | 183 |  | 135 |  |  | 
5 | CCCC(=O)Nc1ncnc2c1nc(O)n2[C@@H]1O[C@@H]2COP(=O)([O-])O[C@H]2[C@H]1OC(=O)CCC.[Na+] | 582 | 500 | > 200 | 184 |  |  | 5.58 |  | 
6 | CSc1nc2c(N)ncnc2n1[C@@H]1O[C@@H]2COP(=O)([O-])O[C@H]2[C@H]1O.[Na+] |  | 804 |  | 645 |  | 492 | 6.32 | 6.47 | 
7 | Nc1ncnc2c1nc(N)n2[C@@H]1O[C@@H]2COP(=O)([O-])O[C@H]2[C@H]1O.[Na+] |  | 607 |  | 663 | 818 | 226 | 6.84 |  | 
8 | Nc1ncnc2c1nc(Br)n2[C@@H]1O[C@@H]2COP(=O)([O-])O[C@H]2[C@H]1O.[Na+] | 488 | 331 |  | 284 |  | 248 |  |  | 
9 | CCCC(=O)Nc1ncnc2c1nc(SC)n2[C@@H]1O[C@@H]2COP(=O)([O-])O[C@H]2[C@H]1OC(=O)CCC.[Na+] | 174 | 125 | > 200 | 150 |  |  |  |  | 
10 | CSc1nc2c(N)ncnc2n1[C@@H]1O[C@H](COP(=O)(O)O)[C@@H](O)[C@H]1O |  | 112 |  |  |  |  | 4.44 | 4.78 | 
11 | CCCC(=O)Nc1ncnc2c1nc(SCc1ccccc1)n2[C@@H]1O[C@@H]2COP(=O)([O-])O[C@H]2[C@H]1OC(=O)CCC.[Na+] | 123 | 141 |  | 170 |  | 116 |  |  | 
12 | CCCC(=O)O[C@@H]1[C@@H]2OP(=O)([O-])OC[C@H]2O[C@H]1n1c(S)nc2c(N)ncnc21.[Na+] | 190 | 153 | > 200 | 155 |  |  |  |  | 
13 | Nc1ncnc2c1nc(O)n2[C@@H]1O[C@@H]2COP(=O)([O-])O[C@H]2[C@H]1O.[Na+] |  |  |  | 114 |  |  |  |  | 
14 | Nc1ncnc2c1nc(S)n2[C@@H]1O[C@@H]2COP(=O)([O-])O[C@H]2[C@H]1O.[Na+] |  |  |  |  |  | 136 |  |  | 
15 | CCCC(=O)Nc1ncnc2c1nc(S)n2[C@@H]1O[C@@H]2COP(=O)([O-])O[C@H]2[C@H]1OC(=O)CCC.[Na+] | 238 | 177 | > 200 | 154 |  |  | 4.3 |  | 
16 | [N-]=[N+]=Nc1nc2c(N)ncnc2n1[C@@H]1O[C@@H]2COP(=O)([O-])O[C@H]2[C@H]1O.[Na+] |  | 633 |  | 594 |  | 227 | 6.19 |  | 
17 | CCCC(=O)Nc1ncnc2c1nc(SCc1ccccc1)n2[C@@H]1O[C@@H]2COP(=O)([O-])O[C@H]2[C@H]1O.[Na+] | 197 | 122 | > 200 | 146 |  |  |  |  | 
18 | CCCC(=O)Nc1ncnc2c1nc(S)n2[C@@H]1O[C@@H]2COP(=O)([O-])O[C@H]2[C@H]1O.[Na+] | 630 | 342 | > 200 | 139 |  |  |  |  | 
19 | CCCC(=O)Nc1ncnc2c1ncn2[C@@H]1O[C@@H]2COP(=O)([O-])O[C@H]2[C@H]1OC(=O)CCC.[Na+] | 245 | 136 | > 200 |  |  |  | 5.15 |  | Stable
20 | [Cl-].[Na+] [SODIUM CHLORIDE] |  |  |  |  |  |  | 6 | 5.83 | 
